High-throughput results (PubChem BioAssay)
A selection: hits, their analogues and other compounds. The true share with any hit is near 2.9%.
SENP8 block-1 = human SENP8 protease inhibitors, primary screen, biochemical, fluorescence, Nedd8 protein substrate, uHTS. Sentrin-specific protease 8 (Homo sapiens), Q96LD8. AID 602440, 2012. 0.64% of 360,000 active. inhibition, % at 20 µM. recombinant SENP8; in the data active means inhibition mostly above about 40%, no sharp cut-off; inactive means mostly below about 27%
SENP1 FRET inh = human SENP1 catalytic domain inhibitors, primary screen, biochemical, FRET, uHTS | inhibition, % at 10 µM | Sentrin-specific protease 1 (Homo sapiens), Q9P0U3 | 0.21% of 360,000 active | recombinant SENP1 catalytic domain, CyPet-SUMO1-YPet FRET cleavage;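 active means inhibition at least 30% at 10 µM, raw YFP signal under a set limit, fluorescence ratio 0.5 to 1.5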;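 further: 0% = enzyme with DMSO and 100% = no enzyme wells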
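Assay system: hSENP1 catalytic domain, recombinant. Amount: SENP1 enzyme, 20 pM final. Schedule: 50 min reaction, RT, dark. Technique: FRET, CFP and YFP emission. Control set: no-enzyme wells low, DMSO-plus-enzyme wells high control.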
SENP6 inh = SENP6 protease inhibitors, primary screen, biochemical, luminescence, uHTS; Sentrin-specific protease 6 (Homo sapiens), Q9GZR1; Recombinant SENP6 catalytic domain, aminoluciferin luminescence; inhibition, % at 10 µM; 1.8% of 330,000 active; AID 2599, 2010;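 active means inhibition above about 50% at the single tested dose, limit read from the data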;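 further: plate controls were DMSO wells with enzyme for no effect and DMSO wells lacking enzyme for full effect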
HSP90 refold inh = HSP90 inhibitors, primary screen, cell lysate, luminescence | Heat shock protein HSP 90 (rabbit reticulocyte lysate; luciferase refolding) | Rabbit reticulocyte lysate, luciferase refolding luminescence, 3 h | inhibition, % at 5.6 µM | 0.91% of 290,000 active;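 active means inhibition above the screen-wide mean plus 3 SD, computed separately per campaign, cut at about 16% in these data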;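 further: 0% = DMSO wells and 100% = 60 µM geldanamycin wells; inhibitors lower the luminescence because luciferase stays unfolded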
SENP7 block = SENP7 protease inhibitors, primary screen, biochemical, luminescence, uHTS | Sentrin-specific protease 7 (Homo sapiens), Q9BQF6 | recombinant SENP7, Z-RLRGG-aminoluciferin luminescence, 40 min | inhibition, % at 5 µM | 1.5% of 330,000 active | AID 434973, 2010;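 active means inhibition above about 50% at the single test dose, limit read from the data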;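 further: plate controls were DMSO with enzyme for no effect and no enzyme buffer wells for full effect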
Target sequence (Q9BQF6 706-1050 limits assumed): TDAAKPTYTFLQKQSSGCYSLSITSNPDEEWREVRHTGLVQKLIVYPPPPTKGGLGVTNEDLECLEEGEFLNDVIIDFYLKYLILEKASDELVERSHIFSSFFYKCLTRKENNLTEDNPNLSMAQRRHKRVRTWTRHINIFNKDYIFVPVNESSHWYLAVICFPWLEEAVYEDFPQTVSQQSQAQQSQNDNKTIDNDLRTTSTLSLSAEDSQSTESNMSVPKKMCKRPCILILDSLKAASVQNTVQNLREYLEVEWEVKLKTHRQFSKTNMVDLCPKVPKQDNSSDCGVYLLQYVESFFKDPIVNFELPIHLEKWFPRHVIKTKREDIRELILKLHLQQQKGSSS
SENP8 block-2 = SENP8 protease inhibitors, primary screen, biochemical, luminescence; purified SENP8, Z-RLRGG-aminoluciferin cleavage; inhibition, % at 10 µM; AID 2540, 2010; 1.2% of 330,000 active; Sentrin-specific protease 8 (Homo sapiens), Q96LD8; in the data active means inhibition above about 50%
SENP8 confirm = SENP8 protease inhibitors, retest, confirmation, biochemical, luminescence, single concentration. Recombinant SENP8, Z-RLRGG-aminoluciferin luminescence, 60 min. shares compounds with SENP7 block. 40% of 6,200 active. inhibition, % at 12.5 µM;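 active means mean inhibition across replicates above about 50%, limit read from the data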
SENP6 conf = SENP6 protease inhibitors, confirmation, biochemical, luminescence, single concentration; inhibition, % at 12.5 µM; 58% of 6,200 active; shares compounds with SENP7 block; recombinant SENP6, Z-RLRGG-aminoluciferin luminescence
SENP7 confirm = SENP7 protease inhibitors, retest, confirmation, biochemical, luminescence, single concentration; shares compounds with SENP7 block; recombinant SENP7, Z-RLRGG-aminoluciferin luminescence, 40 min; inhibition, % at 12.5 µM; 69% of 6,200 active
Casp3 SENP sel = caspase-3 protease inhibitors, confirmation, selectivity assay for SENP inhibitor project, biochemical, single concentration | 60% of 6,200 active | shares compounds with SENP7 block | purified caspase-3, Z-DEVD-aminoluciferin luminescence, 60 min | inhibition, % at 12.5 µM;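 active means mean inhibition above about 50%, limit read from the data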;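 further: plate controls were enzyme with DMSO for no effect and wells without caspase-3 for full effect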
SENP luc ctr = counter-screen for SENP inhibitors: luminescence interference; shares compounds with SENP7 block; 39% of 6,200 active; inhibition, % at 12.5 µM; Pre-incubated SENP8/Z-RLRGG-aminoluciferin, luciferase luminescence interference; AID 488919;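 active means mean inhibition above about 50% when retested at one dose, limit read from the data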;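 further: plate controls were DMSO wells with completed reaction for no effect and substrate without enzyme for full effect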
* hit, by the source's call.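 How the source made its calls, unless noted: active means mean inhibition above about 50% in the one-dose retest (limit read from the data); inactive means the rest.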

O=[N+]([O-])c1ccc(O)c(/C=N/NC(=S)Nc2ccc(Cl)cc2Cl)c1 was read as SENP8 block-1 28, SENP1 FRET inh -77, SENP6 inh 94*, HSP90 refold inh 3, SENP7 block 57*, SENP8 block-2 88*, SENP8 confirm 77*, SENP6 conf 85*, SENP7 confirm 55*, Casp3 SENP sel 35 and SENP luc ctr 6.
CC1(c2nnnn2Cc2ccccc2)CCC(=O)N1Cc1cccc(C(F)(F)F)c1 (stereo not drawn) was read as SENP8 block-1 16 and SENP1 FRET inh 0.
Cc1cc(C)n2[nH]c(=O)c(N=Nc3ccc(S(N)(=O)=O)cc3)c2n1 was read as SENP8 block-1 20, SENP1 FRET inh 4, SENP6 inh 17, HSP90 refold inh 8, SENP7 block 1 and SENP8 block-2 0.
For CCCOc1ccc(-c2nnc(-c3cccs3)o2)cc1 the results were SENP8 block-1 -404, SENP1 FRET inh 2, SENP6 inh 80*, HSP90 refold inh -10, SENP7 block -3, SENP8 block-2 41, SENP8 confirm 22, SENP6 conf 20, SENP7 confirm 17, Casp3 SENP sel 17 and SENP luc ctr 5.
For Nc1nc(-c2nc3ccccc3[nH]2)cs1 the results were SENP8 block-1 -30, SENP1 FRET inh -10, SENP6 inh 52*, HSP90 refold inh 3, SENP7 block 28, SENP8 block-2 6, SENP8 confirm 46, SENP6 conf 42, SENP7 confirm 72*, Casp3 SENP sel 78* and SENP luc ctr 58*.
`O=C(Nc1ccc(NC(=O)c2ccco2)cc1)c1ccc2c(c1)OCO2` gave SENP8 block-1 4, SENP1 FRET inh -4, SENP6 inh 54*, HSP90 refold inh 1, SENP7 block 62*, SENP8 block-2 31, SENP8 confirm 6, SENP6 conf 13, SENP7 confirm -3, Casp3 SENP sel 8 and SENP luc ctr 3.
`CCC(=O)Nc1nc(C)c(-c2csc(Nc3ccc(C(=O)O)cc3)n2)s1` gave SENP8 block-1 -259, SENP1 FRET inh -6, SENP6 inh 17, HSP90 refold inh -6, SENP7 block 1 and SENP8 block-2 15.
Screening C=CCn1c(N)c(C(=O)Nc2ccccc2)c2nc3ccccc3nc21 returned SENP8 block-1 -401, SENP1 FRET inh -11, SENP6 inh 64*, HSP90 refold inh 1, SENP7 block 20, SENP8 block-2 52*, SENP8 confirm -20, SENP6 conf 5, SENP7 confirm 7, Casp3 SENP sel -3 and SENP luc ctr -2.
